From ChEMBL document CHEMBL1122660 (J Med Chem, 1984)

How the values were obtained:
[1] = Partition coefficient between 1-octanol and water containing phosphate buffer at pH 7.4; assay type: physicochemical; conditions: 1-octanol/water containing phosphate buffer
[2] = test system: P388; test: Optimum dose (mg/kg) against P388 leukemic cells; assay type: functional, Mus musculus
[3] = test system: P388; test: Minimum effective dose against P388 leukemic cells; assay type: functional; conditions: Mus musculus, read-out: MED
[4] = species: Mus musculus; test: Maximum percent T/C (antitumor activity) against P388 leukemia cells for Mitomycin C. The number of 30-day survivors is given in the parenthesis.; assay type: functional
[5] = test system: P388; test: Maximum percent T/C (antitumor activity) against P388 leukemia cells; assay type: functional, Mus musculus
[6] = test system: P388; test: Ratio of optimal dose (OD) and minimum effective dose (MED) required for antitumor activity in mice bearing P-388 lymphocytic leukemia; assay type: functional, Mus musculus
[7] = Distribution between 1-octanol and water containing phosphate buffer at pH 7.4; assay type: physicochemical; conditions: 1-octanol/water containing phosphate buffer
[8] = test system: P388; test: Maximum percent T/C (antitumor activity) against P388 leukemia cells for Mitomycin C; assay type: functional, Mus musculus
[9] = species: Mus musculus; test: Percentage change in WBC at optimum dose on day 3; assay type: functional
[10] = species: Mus musculus; test: Maximum percent T/C (antitumor activity) against P388 leukemia cells for the compound. The number of 30-day survivors is given in the parenthesis.; assay type: functional
[11] = test system: Mus musculus; test: Evaluated for antitumor activity against B-16 melanoma in mice at a dose 8 mg/kg day, ip, on days 1, 4, and 7 against B-16 Melanoma cell; assay type: functional
[12] = test system: Mus musculus; test: Evaluated for antitumor activity against B-16 melanoma in mice at a dose 2 mg/kg day, ip, on days 1, 4, and 7 against B-16 Melanoma cell; assay type: functional
Procedure, shortened: (§1)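 B-16 melanoma in mice, run at Bristol Laboratories by standard NCI protocols. Compound given ip on days 1, 4 and 7 in Me2SO + buffered saline vehicle; ten mice per dose. Read-outs per dose: %T/C, number of survivors, and weight change.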

[13] = test system: Mus musculus; test: Evaluated for antitumor activity against B-16 melanoma in mice at a dose 4 mg/kg day, ip, on days 1, 4, and 7 against B-16 Melanoma cell; assay type: functional; procedure, shortened: as §1
[14] = test system: Mus musculus; test: Evaluated for antitumor activity against B-16 melanoma in mice at a dose 6 mg/kg day, ip, on days 1, 4, and 7 against B-16 Melanoma cell; assay type: functional
[15] = test system: Mus musculus; test: Evaluated for antitumor activity against B-16 melanoma in mice aat a dose 2 mg/kg day, ip,on days 1, 4, and 7 against B-16 Melanoma cell; assay type: functional
[16] = test system: Mus musculus; test: Evaluated for antitumor activity against B-16 melanoma in mice at a dose 12 mg/kg day, ip, on days 1, 4, and 7 against B-16 Melanoma cell; assay type: functional
[17] = test system: Mus musculus; test: Evaluated for antitumor activity against B-16 melanoma in mice at a dose 3 mg/kg day, ip, on days 1, 4, and 7 against B-16 Melanoma cell; assay type: functional; procedure, shortened: as §1
[18] = test system: Mus musculus; test: Evaluated for antitumor activity against B-16 melanoma in mice at a dose 5 mg/kg day, ip, on days 1, 4, and 7 against B-16 Melanoma cell; assay type: functional
[19] = test system: Mus musculus; test: Evaluated for antitumor activity against B-16 melanoma in mice at a dose 5 mg/kg day, ip, on days 1, 4, and 7 against B-16 Melanoma cell *-Tumors survivors on day 62; assay type: functional
[20] = test system: Mus musculus; test: Evaluated for antitumor activity against B-16 melanoma in mice aat a dose 3 mg/kg day, ip,on days 1, 4, and 7 against B-16 Melanoma cell; assay type: functional
[21] = test system: Mus musculus; test: Evaluated for antitumor activity against B-16 melanoma in mice at a dose 3 mg/kg day, ip, on days 1, 4, and 7 against B-16 Melanoma cell *-Tumors survivors on day 62; assay type: functional

Structure (SMILES) | logD [1] | OD [2] [mg/kg] | minimal effective dose [3] [mg/kg] | T/C [5] [%] | Therapeutic ratio [6] | logD [7] | T/C [8] [%] | Change [9] [%] | T/C [10] [%] | other results
COC12[C@@H]3N[C@@H]3CN1C1=C(C(=O)C(Nc3ccc(Cl)cc3)=C(C)C1=O)[C@@H]2COC(N)=O (some centres undefined) | 2.01 | 25.6 | 6.4 | 144 | 4 | – | – | – | – | T/C [4]: 250%
COC12[C@@H]3N[C@@H]3CN1C1=C(C(=O)C(Nc3nc(C)c(C)s3)=C(C)C1=O)[C@@H]2COC(N)=O (some centres undefined) | – | 25.6 | 0.2 | 188 | 128 | 1.29 | 219 | – | – | –
COC12[C@@H]3N[C@@H]3CN1c1c(O)c(C)c(/N=C3/C=CC(=N)N=C3)c(O)c1[C@@H]2COC(N)=O (some centres undefined) | – | 12.8 | 0.4 | 277 | 32 | -0.32 | 206 | – | – | –
COc1ccc(NC2=C(C)C(=O)C3=C(C2=O)[C@H](COC(N)=O)C2(OC)[C@@H]4N[C@@H]4CN32)cc1 (some centres undefined) | 1.28 | 12.8 | – | – | 16 | – | – | -76 | 316 | T/C [4]: 268%
COC12[C@@H]3N[C@@H]3CN1C1=C(C(=O)C(N=C3C=CC(=Nc4c(C)c(O)c5c(c4O)[C@H](COC(N)=O)C4(OC)[C@@H]6N[C@@H]6CN54)C=C3)=C(C)C1=O)[C@@H]2COC(N)=O (some centres undefined) | – | 25.6 | 1.6 | 161 | 8 | – | – | – | – | T/C [4]: 250%
COC12[C@@H]3N[C@@H]3CN1C1=C(C(=O)C(Nc3nc4cc(Cl)ccc4o3)=C(C)C1=O)[C@@H]2COC(N)=O (some centres undefined) | – | 25.6 | 1.6 | 178 | 16 | – | 267 | -33 | – | –
COc1ccc(NC2=C(C)C(=O)C3=C(C2=O)[C@H](COC(N)=O)C2(OC)[C@@H]4N[C@@H]4CN32)cn1 (some centres undefined) | – | 6.4 | 0.2 | 211 | 32 | 0.59 | 233 | -45 | – | –
COc1ccc(NC2=C(C)C(=O)C3=C(C2=O)[C@H](COC(N)=O)C2(OC)[C@@H]4N[C@@H]4CN32)cc1OC (some centres undefined) | – | 12.8 | 0.2 | – | 64 | – | 278 | – | >333 | Average weight gain [11]: 0.9 g; T/C [11]: 227%; T/C [12]: 180%; Average weight gain [13]: -0.6 g; T/C [13]: 252%; Average weight gain [14]: 0.6 g; T/C [14]: 263%; Average weight gain [15]: -1.3 g
COC12[C@@H]3N[C@@H]3CN1C1=C(C(=O)C(Nc3nc(C)cs3)=C(C)C1=O)[C@@H]2COC(N)=O (some centres undefined) | – | 6.4 | 0.4 | 172 | 16 | 1.16 | 224 | – | – | –
[H][C@@]12CN3c4c(O)c(C)c(/N=C5C=C/C(=N\CC(=O)O)C=C/5)c(O)c4[C@H](COC(N)=O)C3(OC)[C@]1([H])N2 (some centres undefined) | -0.78 | 25.6 | 0.8 | – | 32 | – | – | – | 322 | T/C [4]: 294%
[H][C@@]12CN3c4c(O)c(C)c(/N=C5C=C/C(=N\C(C)=O)C=C/5)c(O)c4[C@H](COC(N)=O)C3(OC)[C@]1([H])N2 (some centres undefined) | 0.33 | 25.6 | 0.2 | – | 128 | – | 200 | -40 | >333 | Average weight gain [16]: -1.3 g; T/C [16]: 175%; Average weight gain [11]: 0.3 g; T/C [11]: 207%; T/C [17]: 155%; Average weight gain [18]: 0.8 g; T/C [18]: 185%; Cures [19]: 0; Average weight gain [20]: 1.4 g; Cures [21]: 0
COC12[C@@H]3N[C@@H]3CN1c1c(O)c(C)c(/N=C3/C=CN=N3)c(O)c1[C@@H]2COC(N)=O (some centres undefined) | – | 25.6 | 0.8 | – | – | – | 161 | -15 | 333 | –
COC12[C@@H]3N[C@@H]3CN1c1c(O)c(C)c(N=C3C=CC(=O)C=C3)c(O)c1[C@@H]2COC(N)=O (some centres undefined) | 0.63 | 25.6 | 0.2 | >300 | 128 | – | 144 | -27 | – | –
COC12[C@@H]3N[C@@H]3CN1c1c(O)c(C)c(N=C3C=CC(=N)C=C3)c(O)c1[C@@H]2COC(N)=O (some centres undefined) | 0.07 | 12.8 | < 0.2 | – | >64 | – | – | -64 | >337 | T/C [4]: 250%
COC12[C@@H]3N[C@@H]3CN1C1=C(C(=O)C(Nc3cc(C)ns3)=C(C)C1=O)[C@@H]2COC(N)=O (some centres undefined) | – | 25.6 | – | 169 | 32 | -0.3 | 325 | – | – | –
COC12[C@@H]3N[C@@H]3CN1C1=C(C(=O)C(Nc3nccs3)=C(C)C1=O)[C@@H]2COC(N)=O (some centres undefined) | – | 6.4 | 0.4 | 194 | 32 | 0.62 | 281 | -22 | – | –
COC12[C@@H]3N[C@@H]3CN1C1=C(C(=O)C(Nc3cccnc3)=C(C)C1=O)[C@@H]2COC(N)=O (some centres undefined) | – | 3.2 | 0.2 | 211 | 16 | 0.52 | 198 | -33 | – | –
COC12[C@@H]3N[C@@H]3CN1C1=C(C(=O)C(Nc3cccc(N)c3)=C(C)C1=O)[C@@H]2COC(N)=O (some centres undefined) | 0.07 | 1.6 | < 0.2 | 222 | >8 | – | 200 | -17 | – | –
COC12[C@@H]3N[C@@H]3CN1C1=C(C(=O)C(Nc3ccc(C)cc3)=C(C)C1=O)[C@@H]2COC(N)=O (some centres undefined) | 1.86 | – | – | 206 | 32 | – | 200 | -37 | – | –
